Results pooled from the literature.
Lines come from different studies, so protocols differ.
WNK1: Serine/threonine-protein kinase WNK1 (WNK1, Homo sapiens, UniProt Q9H4A3)
MALT1: Mucosa-associated lymphoid tissue lymphoma translocation protein 1 (MALT1, Homo sapiens, UniProt Q9UDY8)
CDK15: Cyclin-dependent kinase 15 (CDK15, Homo sapiens, UniProt Q96Q40)

| SMILES | target | test | conditions | measurement | result |
| --- | --- | --- | --- | --- | --- |
| COc1cc(Cl)c(C(=O)N[C@@H](CN[C@H]2CC[C@@H](N)CC2)Cc2ccc(C#N)cc2)cc1-c1ccc(CN[C@H](C)c2ccc(C)cc2)o1 | Serine/threonine-protein kinase Nek3 (NEK3, Homo sapiens, UniProt P51956) | enzyme activity, inhibitor | 1 µM | remaining activity | 107% |
| COc1ncccc1-c1cnn2ccc(N3CCN(C(=O)OC(C)C)CC3)nc12 | WNK1 | binding, competition with immobilised ligand | 1 µM | remaining binding | 74% |
| Nc1ncc(-c2nc(N3CCOCC3)nc(N3CCOCC3)n2)c(C(F)F)n1 | WNK1 | binding, competition with immobilised ligand | 10 µM | remaining binding | 57% |
| CN(C)C(=O)COC(=O)Cc1ccc(OC(=O)c2ccc(NC(=N)N)cc2)cc1 | MALT1 | enzyme activity, inhibitor | 10 µM | inhibition | 48% |
| CCCCCn1nc(C(=O)N[C@H](C(N)=O)C(C)C)c2ccccc21 | Cannabinoid receptor 1 (CNR1, Homo sapiens, UniProt P21554) | calcium signal, agonist, fluorescence | – | Emax | 116% |
| Fc1cccc(-n2cnc3c(NCc4nc5c(F)c(F)ccc5[nH]4)nc(N4CCOCC4)nc32)c1 | CDK15 | binding, competition with immobilised ligand | 10 µM | binding vs control | 20% |
| CCN(CC)CCCC[C@H](NC(=O)[C@H](CC(C)C)NC(=O)[C@H](C)NC(=O)[C@H](Cc1ccccc1)NC(=O)c1ccc(C(C)(C)C)cc1)C(=O)N[C@@H](CO)C(=O)OC | ATPase family AAA domain-containing protein 2B (ATAD2B, Homo sapiens, UniProt Q9ULI0) | thermal stability, DSF | 25 µM | ΔTm | 0 °C |
| [H]/N=C(/N)c1ccc(NCc2nc3cc(C(=O)N(CCC(=O)O)c4ccccn4)ccc3n2C)cc1 | Vitamin K-dependent protein C (PROC, Homo sapiens, UniProt P04070) | enzyme activity, inhibitor | 0.2 µM | inhibition | 16% |
| Cc1nn(C)cc1-c1nc2c(N3CCN(Cc4ccc(Cl)cc4)CC3)c(Cl)cnc2[nH]1 | Phosphatidylinositol 4-phosphate 3-kinase C2 domain-containing subunit beta (PIK3C2B, Homo sapiens, UniProt O00750) | binding, competition with immobilised ligand | 1 µM | remaining binding | 100% |
| CN(CCN1CCC(OC(=O)Nc2ccccc2-c2ccccc2)CC1)C(=O)c1ccc(CN2CCC(C(N)=O)CC2)cc1 | Endothelin-1 receptor (EDNRA, Homo sapiens, UniProt P25101) | ligand displacement, radioligand | 1 µM | inhibition | 23% |
| CC(C)[C@H](NC(=O)OCc1ccccc1)C(=O)N[C@@H](CCCN=C(N)N)C(=O)N1CCC[C@H]1C(=O)N[C@@H](CCCN=C(N)N)C(=O)CF | MALT1 | enzyme activity, inhibitor | 10 nM | inhibition | 56% |
| C[C@@H](NC(=O)[C@@H](N)Cc1ccc(O)cc1)C(=O)N[C@@H](Cc1ccccc1)C(=O)NCC(=O)N[C@@H](Cc1ccc(O)cc1)C(=O)N1CCC[C@H]1C(=O)N[C@@H](CCCCN)C(=O)N[C@@H](CSC1CC(=O)N(CCCCCNC(=O)c2ccc(C3=c4cc5c(cc4Oc4cc6c(cc43)C(CS(=O)(=O)[O-])=CC(C)(C)N6C)=[N+](C)C(C)(C)C=C5CS(=O)(=O)O)c(C(=O)O)c2)C1=O)C(N)=O (stereo partly shown) | Mu-type opioid receptor (Oprm1, Mus musculus, UniProt P42866) | binding | – | koff | 0.068 s⁻¹ |
| O=[N+]([O-])c1cccc2[nH]c(CNc3nc(N4CCOCC4)nc4c3ncn4-c3ccsc3)nc12 | CDK15 | binding, competition with immobilised ligand | 10 µM | binding vs control | 47% |
